Reference: ChEMBL document CHEMBL4689842, “EUbOPEN Chemogenomics Library wave 1” (2021)
“And” between values parts separate entries of the source, which are not always exact repeats. Equal values may be shown once.

System: Fibroblast
Experiment: Multiplex assay against human fibroblast
Type: toxicity, cell-based
Details: 1 µM, compound concentration 1 uM
Procedure, shortened: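 Values for tubulin, mitochondrial-mass and membrane-permeability phenotypes are per cents of cells with healthy nuclei. These cells were identified by CellPathfinder machine-learning gating of live cells that had been stained at seeding with Hoechst33342, BioTracker Green Microtubule Cytoskeleton Dye, MitoTracker Red and Annexin V Alexa Fluor 680 and imaged on a CQ1 microscope at 37°C and 5% CO2 after compound addition. The gating first set Hoechst high-intensity objects apart from normal cells, then split normal cells into healthy, pyknosed or fragmented nuclei, and pyknosed cells into mitotic or apoptotic.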

Q: `CN([C@@H](Cc1ccc(OS(=O)(=O)c2cccc3cnccc23)cc1)C(=O)N1CCN(c2ccccc2)CC1)S(=O)(=O)c1cccc2cnccc12` was tested. Which “Population Apoptotic (%)” value (12 h, replicate 1) did it give?
A: 54% and 75%

Q: What about the “Population Fragmented Nuclei (%)” value (12 h, replicate 1) of the same molecule?
A: 29%

Q: And the “Population Healthy Nuclei (%)” value (12 h, replicate 1)?
A: 56% and 53%

Q: And the “Population Hoechst High Intensity Objects (%)” value (12 h, replicate 1)?
A: 8% and 14%

Q: What about the “Population Membrane Permeable-Phenotype (%)” value (12 h, replicate 1) of the same molecule?
A: 45%

Q: And the “Population Mitotic Cells (%)” value (12 h, replicate 1)?
A: 45% and 25%

Q: And the “Population Normal (%)” value (12 h, replicate 1)?
A: 91% and 85%

Q: And the “Population Pyknosed Nuclei (%)” value (12 h, replicate 1)?
A: 13% and 17%

Q: What about the “Population Tubulin-Different-Phenotype (%)” value (12 h, replicate 1) of the same molecule?
A: 57% and 69%

Q: And the “Total Cell Count” value (12 h, replicate 1)?
A: 348 and 189

Q: What about the “Population Apoptotic (%)” value (12 h, replicate 2) of the same molecule?
A: 50% and 80%

Q: And the “Population Fragmented Nuclei (%)” value (12 h, replicate 2)?
A: 53% and 70%

Q: And the “Population Healthy Nuclei (%)” value (12 h, replicate 2)?
A: 39% and 14%

Q: What about the “Population Hoechst High Intensity Objects (%)” value (12 h, replicate 2) of the same molecule?
A: 30% and 41%

Q: What about the “Population Mitochondria Different-Phenotype (%)” value (12 h, replicate 2) of the same molecule?
A: 39% and 60%

Q: What about the “Population Mitotic Cells (%)” value (12 h, replicate 2) of the same molecule?
A: 50% and 20%

Q: What about the “Population Normal (%)” value (12 h, replicate 2) of the same molecule?
A: 69% and 58%

Q: What about the “Population Pyknosed Nuclei (%)” value (12 h, replicate 2) of the same molecule?
A: 6% and 14%

Q: What about the “Population Tubulin-Different-Phenotype (%)” value (12 h, replicate 2) of the same molecule?
A: 82% and 80%

Q: What about the “Total Cell Count” value (12 h, replicate 2) of the same molecule?
A: 84 and 58

Q: What about the “Population Apoptotic (%)” value (24 h, replicate 1) of the same molecule?
A: 66% and 59%

Q: And the “Population Fragmented Nuclei (%)” value (24 h, replicate 1)?
A: 23% and 30%

Q: What about the “Population Healthy Nuclei (%)” value (24 h, replicate 1) of the same molecule?
A: 61% and 59%

Q: And the “Population Hoechst High Intensity Objects (%)” value (24 h, replicate 1)?
A: 15% and 13%

Q: What about the “Population Membrane Permeable-Phenotype (%)” value (24 h, replicate 1) of the same molecule?
A: 30% and 21%

Q: And the “Population Mitotic Cells (%)” value (24 h, replicate 1)?
A: 33% and 40%

Q: And the “Population Normal (%)” value (24 h, replicate 1)?
A: 84% and 86%

Q: And the “Population Pyknosed Nuclei (%)” value (24 h, replicate 1)?
A: 15% and 10%

Q: What about the “Population Tubulin-Different-Phenotype (%)” value (24 h, replicate 1) of the same molecule?
A: 70% and 47%

Q: And the “Total Cell Count” value (24 h, replicate 1)?
A: 184 and 365

Q: And the “Population Fragmented Nuclei (%)” value (24 h, replicate 2)?
A: 76% and 52%

Q: And the “Population Healthy Nuclei (%)” value (24 h, replicate 2)?
A: 14% and 38%

Q: What about the “Population Hoechst High Intensity Objects (%)” value (24 h, replicate 2) of the same molecule?
A: 33% and 25%

Q: What about the “Population Membrane Permeable-Phenotype (%)” value (24 h, replicate 2) of the same molecule?
A: 40% and 25%

Q: What about the “Population Mitochondria Different-Phenotype (%)” value (24 h, replicate 2) of the same molecule?
A: 40% and 33%

Q: And the “Population Normal (%)” value (24 h, replicate 2)?
A: 66% and 74%

Q: And the “Population Pyknosed Nuclei (%)” value (24 h, replicate 2)?
A: 8% and 9%

Q: What about the “Population Tubulin-Different-Phenotype (%)” value (24 h, replicate 2) of the same molecule?
A: 60% and 91%

Q: What about the “Total Cell Count” value (24 h, replicate 2) of the same molecule?
A: 51 and 85
